KCNQ1 inh: blocks the human KCNQ1 potassium channel. P51787. CHO-K1 KCNQ1, FluxOR thallium flux fluorescence; active compounds read high. B-score at 10 µM. hit rate 1.3% among 310,000;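 active means compounds whose thallium flux B-score, printed positive for inhibition, exceeds three library SD while starting fluorescence stays within three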;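 further: channel opened by potassium depolarization with thallium stimulus after 20 min compound exposure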
KCNK3 inh: human KCNK3 channel inhibition, primary screen; O14649; B-score at 10 µM; hit rate 0.84% among 340,000; CHO-KCNK3 thallium flux, FluxOR fluorescence; active compounds read low;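 active means B-score under library mean minus 4 SD, starting fluorescence ratio at most library mean plus 5 SD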;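 further: more negative B-score means stronger inhibition of thallium flux through KCNK3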
hERG rescue: compounds protecting human hERG from proarrhythmic drug block | CHO-hERG, FluxOR thallium flux, dofetilide IC70 present | Q12809 | hit rate 0.51% among 310,000 | activation (rescue from dofetilide block), less the hit threshold, % at 10 µM;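 active means activation above the mean of controls blocked by dofetilide plus 5 SD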;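 further: thallium influx through hERG after potassium depolarization seen as dye fluorescence rise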
KCNQ1 pot: human KCNQ1 channel potentiation or activation; hit rate 0.35% among 310,000; P51787; CHO-K1 KCNQ1, thallium flux FluxOR fluorescence; active compounds read high; B-score at 10 µM; AID 2648;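 active means fluorescence ratio B-score, a plate-corrected score, at least three library SD, with initial intensity B-score within 5 SD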
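Assay system: CHO-K1 cells stably expressing KCNQ1. Medium: assay buffer for compound exposure, DMSO matched across wells. Timing: 37 °C overnight plating, 90-min dark dye load, 20-min compound pretreatment. Signal: kinetic FluxOR fluorescence, 10 s baseline plus 110 s post-stimulus.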
Kir21 inh: Kir2.1 (mouse) channel inhibition; P35561; HEK293-Kir2.1, FluxOR thallium flux fluorescence; active compounds read low; B-score at 10 µM; hit rate 0.85% among 310,000;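 active means fluorescence ratio B-score at or below minus 3 SD of library scores, with starting-brightness B-score within 2 SD, cut at about -4.2 in these data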;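 further: channel flux triggered by added potassium and thallium sulfate stimulus; B-score of peak minus minimum fluorescence over baseline after thallium stimulus; more negative B-score means stronger Kir2.1 block with less thallium influx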
KCNK9 block: human KCNK9 channel inhibition | Q9NPC2 | HEK293 KCNK9, FluxOR thallium flux fluorescence; active compounds read low | B-score at 10 µM | hit rate 1.2% among 310,000;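 active means ratio B-score over 3 SD below the library mean, with starting fluorescence within 5 SD of its mean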;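 further: negative B-score means less thallium flux so channel inhibition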
Target sequence (Q9NPC2 whole entry, looked up): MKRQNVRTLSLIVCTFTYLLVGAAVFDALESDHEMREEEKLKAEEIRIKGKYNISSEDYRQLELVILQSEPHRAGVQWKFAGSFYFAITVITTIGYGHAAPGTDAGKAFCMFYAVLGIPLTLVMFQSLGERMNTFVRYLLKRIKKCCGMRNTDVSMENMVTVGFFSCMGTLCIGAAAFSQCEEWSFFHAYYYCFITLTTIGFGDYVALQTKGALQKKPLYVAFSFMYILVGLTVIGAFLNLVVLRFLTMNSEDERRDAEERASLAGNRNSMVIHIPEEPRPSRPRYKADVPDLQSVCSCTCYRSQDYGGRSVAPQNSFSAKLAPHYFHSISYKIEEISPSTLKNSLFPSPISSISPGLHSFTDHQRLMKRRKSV
KCNK9 block conf: human KCNK9 inhibitor confirmation. shares compounds with KCNK9 block. HEK293 KCNK9 cells, FluxOR thallium flux fluorescence. inhibition, % at 10 µM. hit rate 43% among 4,900;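 active means thallium signal inhibited by more than 5 SD of the compound-free buffer control wells, on both duplicate plates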;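 further: 0% = assay buffer control wells without compound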
Kir2-1 spec: tests whether KCNK9 modulators also affect mouse Kir2.1 | shares compounds with KCNK9 block | Kir2.1 cells, FluxOR thallium flux fluorescence | inhibition, % at 10 µM | hit rate 4% among 4,900 | AID 492993;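 active means thallium signal drop more than 5 SD beyond the mean of the no-compound control wells, seen in both duplicate plates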;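 further: signal is fluorescence rise after thallium addition divided by baseline fluorescence; plate controls were assay buffer only for no effect and full block by chlorpromazine control for full effect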
KCNK9 uninduced: non-induced cell nonspecific activity of KCNK9 modulators | non-induced KCNK9-HEK293, FluxOR thallium flux | inhibition, % at 10 µM | hit rate 40% among 4,900 | AID 492997 | shares compounds with KCNK9 block;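 active means thallium signal drop beyond 5 SD of the untreated control mean, on both duplicate plates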;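 further: plate controls were buffer only IC0 wells for no effect and SID17386958 at its maximal inhibitory level for full effect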
Numbers without * were called inactive; i = inactive; . = not tested or not shown. Compounds with a hit are over-represented: about 3.7% of the library has one in this group of screens.

SMILES	KCNQ1 inh	KCNK3 inh	hERG rescue	KCNQ1 pot	Kir21 inh	KCNK9 block	KCNK9 block conf	Kir2-1 spec	KCNK9 uninduced
O=C(Nc1cc([N+](=O)[O-])ccc1O)NC1CCS(=O)(=O)C1 (stereo unspecified)	.	i	.	.	.	.	.	.	.
O=C(CCCOc1ccc(Cl)cc1Cl)N1CCc2ccccc2C1	i	i	-1	i	1.7	i	i	i	i
O=C(Nc1cc2c3c(c1)C1CCCC1CN3CC1CCCC21)c1ccccc1 (stereo unspecified)	9*	i	-10	i	1.2	-12*	i	i	i
COc1ccc(NC(=O)CNC(c2ccccc2)c2ccccc2)cc1	i	i	-4	i	-0.03	i	.	.	.
COCCN(C(=O)C1=COCCO1)c1c(N)n(CC(C)C)c(=O)[nH]c1=O	.	i	.	.	.	.	.	.	.
CC1CC(C)CN(c2ccc(C(=O)NCc3ccc4c(c3)OCO4)cc2[N+](=O)[O-])C1 (stereo unspecified)	i	i	-4	i	0.65	-8.5*	43%*	i	i
CC(C)NC(=O)c1ccc(CN2CCC(Cc3ccccc3)CC2)cc1	i	i	-4	i	-0.22	i	.	.	.
CCOc1cc(CNCCSc2nnnn2C)cc(Br)c1OCc1ccccc1F	i	i	-21	i	0.04	-9.5*	i	i	32%*
CC(C)C[C@H](NC(=O)OC(C)(C)C)C(=O)N/N=C/c1ccc2nccnc2c1	i	i	-12	i	0.56	i	.	.	.
CC(C)(C)C(=O)/C(C#N)=C/c1cccs1	i	i	-3	i	-0.05	i	.	.	.
C#CCNC(=O)C1=C[C@@H](c2cn(C(C)=O)c3ccccc23)C[C@@H](OCc2ccc(CO)cc2)O1	i	i	-8	i	-0.4	i	.	.	.
O=c1ccc(C(F)(F)F)cn1Cc1cc(=O)n2cc(Br)ccc2n1	i	i	-11	i	1.2	i	.	.	.
COc1ccc(C(=O)C2CCCN(Cc3ccc4nonc4c3)C2)cc1OC (stereo unspecified)	i	i	-5	i	-0.01	i	.	.	.
CC(=O)c1c(C)[nH]c(C(=O)OCC(=O)Nc2nnc(-c3ccccc3)o2)c1C	.	i	.	.	.	.	.	.	.
Cc1cccc(CSC(=N)N)c1	i	i	-11	i	-1.1	i	.	.	.
O=C(OCC(=O)N1CCCc2ccccc21)c1cccc(C(F)(F)F)c1	i	i	-12	i	0.01	i	i	i	i
O=C(c1cc(COc2ccc(F)cc2F)on1)N1CCCC(c2ccccc2)C1 (stereo unspecified)	i	i	-8	i	0.3	i	i	i	36%*
CCN1C[C@@H]2[C@@H]3C(=O)N(Cc4ccccc4)C(=O)[C@@H]3[C@](Cc3ccccc3)(C1=O)N2C(=O)c1ccc(C(C)(C)C)cc1	.	i	.	.	.	.	.	.	.
COCc1cc(CNC(=O)C2CCC(=O)N(Cc3cccc(OC)c3)C2)[nH]n1 (stereo unspecified)	i	i	-5	i	0.82	i	.	.	.
CCOC(=O)c1ccc(Oc2ccc(C(F)(F)F)cn2)cc1	i	i	-4	i	2.3	i	.	.	.
O=C1COc2ccc(C(=O)COC(=O)c3ccc([N+](=O)[O-])cc3Cl)cc2N1	.	i	.	.	.	.	.	.	.
O=C1CN(C(=O)COC(=O)c2ccccc2Br)c2ccccc2N1	.	i	.	.	.	.	.	.	.
COc1ccc(CC2(C)OC(c3ccc(C)c([N+](=O)[O-])c3)=NN2C(C)=O)cc1 (stereo unspecified)	i	i	-12	i	-2.1	i	.	.	.
